Experimental data reported in ChEMBL document CHEMBL1146022, “Replacement of the metabolically labile methyl esters in the alkenyldiarylmethane series of non-nucleoside reverse transcriptase inhibitors with isoxazolone, isoxazole, oxazolone, or cyano substituents” (J Med Chem, 2006).

What was measured:
[1] = tested on: Human immunodeficiency virus 1; assay: Antiviral activity against HIV1 RF in CEM-SS cells by MTS cytoprotection assay; type: functional, organism-based; conditions: Human immunodeficiency virus 1, RF
How it was run: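 CEM-SS cells infected with HIV-1 RF; cytoprotection against viral cytopathic effect read by MTS assay. EC50 taken as the concentration giving 50% inhibition of cytopathicity.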

CEM-SS = assay: Cytotoxicity against mock-infected CEM-SS cells; type: functional; conditions: Homo sapiens
[2] = target: Human immunodeficiency virus type 1 reverse transcriptase (Human immunodeficiency virus 1, UniProt Q72547); assay: Inhibition of recombinant HIV1 reverse transcriptase measured as inhibition of incorporation of [32P]GTP in rCDG primer; type: functional
How it was run: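 Purified recombinant HIV-1 RT p66/p51 heterodimer. Polymerase activity followed as [32P]GTP incorporation on poly(rC)/oligo(dG) homopolymer template-primer. IC50 taken from inhibition of incorporation.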

[3] = tested on: Human immunodeficiency virus 2; assay: Antiviral activity against HIV2 ROD in MT4 cells by MTT assay; type: functional, organism-based; conditions: Human immunodeficiency virus 2, ROD
How it was run: (§1)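 MT-4 cells infected with HIV-1 IIIB or HIV-2 ROD; protection from virus-induced cytopathicity read by MTT assay. EC50 taken as the concentration giving 50% inhibition of cytopathicity.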

[4] = Half life in rat plasma; type: ADME
How it was run: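 In vitro hydrolytic stability in rat plasma, with 1,1-diphenylethylene or benzophenone as internal standard. Half-life reported in minutes with SD.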

MT4 = assay: Cytotoxicity against mock-infected MT4 cells; type: functional; conditions: Homo sapiens
[5] = tested on: Human immunodeficiency virus 1; assay: Antiviral activity against HIV1 3B in MT4 cells by MTT assay; type: functional, organism-based; conditions: Human immunodeficiency virus 1, 3B; how it was run: as §1

Row | SMILES | EC50 [1] [µM] | CC50 (CEM-SS) [µM] | IC50 [2] [µM] | EC50 [3] [µM] | half-life [4] [min] | CC50 (MT4) [µM] | EC50 [5] [µM]
1 | COC(=O)CCCC=C(c1cccc(C#N)c1)c1cc(C)c2on(C)c(=O)c2c1 | > 100 | 14 | 49.6 |  |  |  | 
2 | COC(=O)CCC/C=C(\c1cc(C)c(OC)c(C(=O)OC)c1)c1cc(C)c2on(C)c(=O)c2c1 | 1.1 | > 5 | 2 | > 27.1 | 1.85 | 27.1 | 3.1
3 | COC(=O)CCC/C=C(/c1cc(C)c(OC)c(C(=O)OC)c1)c1cc(C)c2oc(=O)n(C)c2c1 | 0.03 |  | 0.02 |  |  |  | 0.09
4 | COC(=O)CCC/C=C(/c1cc(C)c2on(C)c(=O)c2c1)c1cc(C)c2oc(=O)n(C)c2c1 | 1.79 | 11.1 | 49.2 | > 36.5 | 0.46 | 36.5 | 4.49
5 | COC(=O)CCC/C=C(/c1ccc(C#N)cc1)c1cc(C)c2oc(=O)n(C)c2c1 | 0.59 | 21.9 | 1.2 | > 51 |  | 51 | 1.49
6 | COC(=O)CCC/C=C(\c1cccc(C#N)c1)c1cc(C)c(OC)c(C(=O)OC)c1 | 0.46 | 10.9 | 0.54 | > 10.6 | 1.32 | 10.6 | 0.47
7 | COC(=O)CCCC=C(c1cccc(C#N)c1)c1cc(C)c2oc(=O)n(C)c2c1 | > 100 | 12.9 | 26.4 | > 54.2 | 1.18 | 54.2 | > 54.2
8 | COC(=O)CCC/C=C(/c1cccc(C#N)c1)c1cc(C)c2oc(=O)n(C)c2c1 | 1.73 | 11.5 | 2.8 |  |  |  | 
9 | COc1noc2c(C)cc(/C(=C\CCN3CCOC3=O)c3cc(C)c4on(C)c(=O)c4c3)cc12 | > 9.91 | 1.54 | 7.6 | > 1.12 | > 1440 | 1.12 | > 1.12
10 | COC(=O)c1cc(/C(=C\CCN2CCOC2=O)c2cc(C)c3on(C)c(=O)c3c2)cc(C)c1OC | 2.7 | 16.3 | 9.86 |  | 22.1 |  | 
